High-throughput results (PubChem)
E-sel inducer = induces E-selectin expression in human endothelial cells | P16581 | HUVEC E-selectin immunofluorescence imaging; normalized: neutral wells 0, TNF-alpha wells 100 | activation, % at 7.58 µM | actives 0.37% (n = 260,000) | AID 686992;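 active means mean E-selectin-positive cell signal at least 10% of the positive control, reached in at least 60% of replicates, without over 20% cell loss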
Target sequence (P16581 whole entry, looked up): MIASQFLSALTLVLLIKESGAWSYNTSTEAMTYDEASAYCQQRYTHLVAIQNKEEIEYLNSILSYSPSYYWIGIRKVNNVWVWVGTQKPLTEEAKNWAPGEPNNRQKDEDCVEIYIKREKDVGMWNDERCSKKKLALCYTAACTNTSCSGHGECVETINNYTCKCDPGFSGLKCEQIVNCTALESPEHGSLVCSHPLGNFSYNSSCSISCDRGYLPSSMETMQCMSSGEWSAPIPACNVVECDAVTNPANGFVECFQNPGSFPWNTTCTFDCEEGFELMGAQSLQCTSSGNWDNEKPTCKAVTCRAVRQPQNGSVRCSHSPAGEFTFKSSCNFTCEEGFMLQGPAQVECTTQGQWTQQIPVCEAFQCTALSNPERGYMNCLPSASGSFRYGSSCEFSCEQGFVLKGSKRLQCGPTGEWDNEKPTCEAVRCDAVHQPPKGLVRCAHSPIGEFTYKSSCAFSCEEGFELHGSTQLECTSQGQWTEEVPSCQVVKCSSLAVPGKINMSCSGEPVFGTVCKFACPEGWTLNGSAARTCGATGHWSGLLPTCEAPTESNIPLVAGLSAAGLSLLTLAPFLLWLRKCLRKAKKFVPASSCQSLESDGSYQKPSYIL
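Test system: HUVEC | Signal: Immunofluorescence imaging | Read-out: Percent E-selectin-positive cells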
rRNA inh HTS = selective bacterial rRNA inhibition in E. coli; E. coli WT GFP vs humanized-ribosome RFP mutants, fluorescence, 24 h; hits give low values; DMSO median 0, no signal -100; GFP signal change (wild-type ribosome), % (no concentration beside the values); actives 1.6% (n = 350,000); AID 720706;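 active means significant combined selectivity score with lowered wild-type GFP, culture density cut under 30%, mutant RFP and density less affected; inactive means any of these conditions unmet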
miR-122 sensor = inhibitors of miR-122 in Huh7 cells; activation (reporter increase), % at 12.5 µM; actives 0.3% (n = 340,000); Huh7 miR-122 Renilla luciferase sensor, 48 h; neutral wells = 0, positive control = 100; AID 602342;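 active means mean replicate activation score at least 90 and every replicate individually at or above 90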;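 further: higher luciferase means less miR-122 activity so hits act as miR-122 inhibitors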
Cneo AK release = Cryptococcus neoformans lysis via adenylate kinase release | AID 651654 | lysis activity, % at 15 µM | C. neoformans lysis, adenylate kinase release luminescence, 4 h; normalised: neutral wells 0, clomiphene wells 100 | actives 0.2% (n = 360,000);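 active means mean lysis activity across replicates of at least 80%, whatever share of replicates individually reach that level; inactive means mean lysis activity below 80%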
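Material – log-phase Cryptococcus neoformans yeast cells · Input – 5 × 10^6 yeast cells/mL · Medium – fresh YPD growth medium · Doses – single compound concentration per well · Timing – static 4 h at 37 °C with compound, 1 h detection · Detection – adenylate kinase release luminescence · Read-out – signal increase indicating cell lysis · Control set – Clomiphene as positive lysis control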
DENV2 CPE rescue = protects cells from dengue virus 2 cytopathic effect; AID 651640; CPE inhibition, % at 9.99 µM; DENV2-infected cells, cytopathic effect rescue, plate reader; actives 1.7% (n = 350,000); in the data active means CPE inhibition above about 20%, passing the limit was not always enough; tested in BHK-21 cells;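 further: 0% = median of neutral control wells and 100% = median of positive control wells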
An asterisk follows results filed as active; ! = not active in a repeat; [ ] = another dose, or the depositor's remark. In the library only some 3.1% were active in any assay of this set; here they are far more common.

Results for COc1cc(C(=O)ON=C2C3CC4CC(C3)CC2C4)cc(OC)c1OC ?
rRNA inh HTS: -22*; miR-122 sensor: -1; Cneo AK release: 0; DENV2 CPE rescue: 6

Results for Cc1nc(N/N=C/c2cccc(F)c2)cc(N2CCOCC2)n1 ?
E-sel inducer: 0; rRNA inh HTS: -3; miR-122 sensor: -14; Cneo AK release: -3; DENV2 CPE rescue: 10

Results for C[C@@H]1CN([C@@H](C)CO)C(=O)c2cccc(NC(=O)C3CCCCC3)c2O[C@H]1CN(C)Cc1ccncc1 ?
E-sel inducer: 0; rRNA inh HTS: -4; miR-122 sensor: 8[16.7 µM]; Cneo AK release: -1; DENV2 CPE rescue: -1

Results for CCCNC(=O)N1[C@@H](CO)[C@@H](c2ccccc2)[C@@H]1CNC(=O)c1cccc(F)c1 ?
E-sel inducer: 0; rRNA inh HTS: -10; miR-122 sensor: 61[16.7 µM]; Cneo AK release: -5; DENV2 CPE rescue: -6

How did CC(=O)/C(C#N)=C1\NC(=O)C(Cc2ccccc2C)S1 (centres undefined) do in these assays?
rRNA inh HTS: -30*; miR-122 sensor: 13; Cneo AK release: 2; DENV2 CPE rescue: inconclusive

How did C[C@@H]1CCCCO[C@H](CN(C)S(=O)(=O)c2cccs2)[C@@H](C)CN([C@@H](C)CO)C(=O)c2cc(NC(=O)CCC(F)(F)F)ccc2O1 do in these assays?
E-sel inducer: 0; rRNA inh HTS: -3; miR-122 sensor: 16[16.7 µM]; Cneo AK release: 94*; DENV2 CPE rescue: inconclusive

How did Cn1cnc(S(=O)(=O)N2CC[C@@H]3[C@H]2c2cc(C#CC4CCCC4)ccc2N[C@@H]3CO)c1 do in these assays?
E-sel inducer: 2; rRNA inh HTS: 0; DENV2 CPE rescue: -7

Results for COc1ccc(S(=O)(=O)Nc2ccc3c(c2)C(=O)N([C@@H](C)CO)C[C@@H](C)[C@H](CN(C)S(=O)(=O)c2ccc(F)cc2)O3)cc1 ?
E-sel inducer: 0; rRNA inh HTS: -2; miR-122 sensor: -1[16.7 µM]; Cneo AK release: 1; DENV2 CPE rescue: -2

How did c1ccc(CNCCCn2cnc3c(OCc4ccccc4)ncnc32)cc1 do in these assays?
E-sel inducer: 0; rRNA inh HTS: -4; miR-122 sensor: -3; Cneo AK release: 2; DENV2 CPE rescue: 3

Results for Cc1ccc(/C=C(\CCC(=O)O)c2nc3ccccc3s2)cc1[N+](=O)[O-] ?
rRNA inh HTS: -29*; miR-122 sensor: 3; Cneo AK release: -1; DENV2 CPE rescue: -6

How did Cc1noc(C)c1NC(=O)Nc1ccc2c(c1)C(=O)N([C@H](C)CO)C[C@@H](C)[C@H](CN(C)C(=O)Nc1ccc(F)cc1)OCCCC[C@H](C)O2 do in these assays?
E-sel inducer: 0; rRNA inh HTS: -1; DENV2 CPE rescue: -7

What do the screens show for `COc1ccc(NS(=O)(=O)c2ccc3ccccc3c2)c2ncccc12`?
rRNA inh HTS: 11; miR-122 sensor: 104*; Cneo AK release: 0; DENV2 CPE rescue: 0

What do the screens show for `O=C(c1ccccc1)c1nccn1-c1ccc(Cl)nn1`?
E-sel inducer: 0; rRNA inh HTS: -36*; miR-122 sensor: 1; Cneo AK release: -2

How did CCc1ccc2c(c1)C(c1ccc(N3CCOCC3)cc1)=NNC(c1ccncc1)=N2 do in these assays?
rRNA inh HTS: -18*; DENV2 CPE rescue: -2

What do the screens show for `CC(C)(C)S(=O)(=O)c1cnc(-c2ccccn2)nc1N`?
E-sel inducer: 0; rRNA inh HTS: 18; DENV2 CPE rescue: inconclusive

Results for CC(=O)Nc1cccc(-c2nc3ccccc3[nH]2)c1 ?
E-sel inducer: 1; miR-122 sensor: 51; Cneo AK release: 11; DENV2 CPE rescue: 7

How did COCC(=O)N1[C@@H](CO)[C@@H](c2ccccc2)C12CN(Cc1cccc(OC)c1)C2 do in these assays?
rRNA inh HTS: 3

What do the screens show for `COc1ccc2c3c(n(C)c2c1)[C@@H](CO)N(C(=O)Nc1ccc(F)cc1)CC31CN(S(=O)(=O)c2cccs2)C1`?
E-sel inducer: 0; rRNA inh HTS: -5; DENV2 CPE rescue: 46*

Results for C[C@H](CO)N1C[C@H](C)[C@@H](CN(C)Cc2ccc(Oc3ccccc3)cc2)Oc2c(NC(=O)c3ccncc3)cccc2C1=O ?
E-sel inducer: 0; rRNA inh HTS: -22; miR-122 sensor: 111*[16.7 µM]; Cneo AK release: -3; DENV2 CPE rescue: 5

How did C[C@H](CO)N1C[C@H](C)[C@H](CN(C)Cc2ccc3c(c2)OCO3)Oc2ccc(NC(=O)Cc3cn(C)c4ccccc34)cc2C1=O do in these assays?
E-sel inducer: 43*; rRNA inh HTS: 0; miR-122 sensor: 3[16.7 µM]; Cneo AK release: -2; DENV2 CPE rescue: -3

How did O=C(Nc1nnc(C2=COCCO2)o1)c1ccc(Cl)cc1 do in these assays?
rRNA inh HTS: -55; DENV2 CPE rescue: -6

How did CN1C(=O)[C@@](O)(c2cn(C)c3ccccc23)c2cc(Br)ccc21 do in these assays?
E-sel inducer: 14; rRNA inh HTS: -23*; DENV2 CPE rescue: -1

What do the screens show for `C[C@H](CO)N1C[C@H](C)[C@@H](CN(C)C(=O)Nc2ccc3c(c2)OCO3)Oc2ccc(NC(=O)Cc3cn(C)c4ccccc34)cc2C1=O`?
rRNA inh HTS: -5; DENV2 CPE rescue: -7

What do the screens show for `CNC(=O)C[C@@H]1CC[C@@H]2[C@H](COc3ccc(NC(=O)C(C)C)cc3C(=O)N2C)O1`?
E-sel inducer: 0; rRNA inh HTS: 5; miR-122 sensor: -17[16.7 µM]; Cneo AK release: -1; DENV2 CPE rescue: -4

How did C=CCC[C@H](Cc1ccc(F)cc1)C(=O)OC[C@@H](Cc1c[nH]c2ccccc12)NC(=O)[C@@H](CC=C)CC(=O)N(CCO)Cc1ccccc1 do in these assays?
E-sel inducer: 0; rRNA inh HTS: 7; miR-122 sensor: -14; Cneo AK release: 0; DENV2 CPE rescue: 21*

What do the screens show for `C[C@@H]1CCCCO[C@@H](CN(C)Cc2ccc(Cl)c(Cl)c2)[C@H](C)CN([C@H](C)CO)C(=O)c2cc(NS(=O)(=O)c3ccc(Cl)cc3)ccc2O1`?
rRNA inh HTS: -2; miR-122 sensor: -11[16.7 µM]; Cneo AK release: 7; DENV2 CPE rescue: 13

How did CO[C@@H]1CN(C)C(=O)c2ccc(NC(=O)Nc3cccc(Cl)c3)cc2OC[C@H](C)N(C(=O)Nc2c(C)noc2C)C[C@H]1C do in these assays?
E-sel inducer: 0; rRNA inh HTS: -5; DENV2 CPE rescue: 31*
